Reference: ChEMBL document CHEMBL1133450, “Synthesis and antitumor activity of thieno-separated tricyclic purines” (2000)

What was measured:
HCT-116 [1] = test: Tested for HCT116 cell growth as percentage of control after 72 hr at 10 uM; conditions: Homo sapiens, HCT-116, 72 h
HCT-116 [2] = test: Tested for HCT116 cell growth as percentage of control after 24 hr at 100 uM; conditions: Homo sapiens, HCT-116, 24 h
HCT-116 [3] = test: Tested for percentage inhibition of HCT116 cell growth after 24 hr at 1 uM; type: functional; conditions: Homo sapiens, HCT-116, 24 h; values are per cent of control
How it was run: (§1)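 HCT116 cells grown in DMEM with 2 mM L-glutamine, penicillin/streptomycin, nonessential amino acids, 10% heat-inactivated FBS, 37 °C, 5% CO2. Seeded at 500 cells/well, 72 h later refed with serum-containing medium plus DMSO vehicle or agent. CellTiter96 read-out at 24, 48 or 72 h of treatment, expressed as % of DMSO-treated cells. Mean ± SEM, n = 3-5. Student's t-test, significance p < 0.05.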

HCT-116 [4] = test: Tested for percentage inhibition of HCT116 cell growth after 24 hr at 0.1 uM; type: functional; conditions: Homo sapiens, HCT-116, 24 h; values are per cent of control
How it was run: as §1

HCT-116 [5] = test: Tested for percentage inhibition of HCT116 cell growth after 48 hr at 10 uM; type: functional; conditions: Homo sapiens, HCT-116, 48 h; values are per cent of control
How it was run: as §1

HCT-116 [6] = test: Tested for percentage inhibition of HCT116 cell growth after 72 hr at 0.1 uM; type: functional; conditions: Homo sapiens, HCT-116, 72 h; values are per cent of control
How it was run: as §1

HCT-116 [7] = test: Tested for HCT116 cell growth as percentage of control after 72 hr at 1 uM; conditions: Homo sapiens, HCT-116, 72 h
HCT-116 [8] = test: Tested for HCT116 cell growth as percentage of control after 24 hr at 10 uM; conditions: Homo sapiens, HCT-116, 24 h
HCT-116 [9] = test: Tested for HCT116 cell growth as percentage of control after 48 hr at 100 uM, (p<0.005); conditions: Homo sapiens, HCT-116, 48 h
HCT-116 [10] = test: Tested for percentage inhibition of HCT116 cell growth after 48 hr at 1 uM; type: functional; conditions: Homo sapiens, HCT-116, 48 h; values are per cent of control
How it was run: as §1

HCT-116 [11] = test: Tested for HCT116 cell growth as percentage of control after 48 hr at 0.1 uM; conditions: Homo sapiens, HCT-116, 48 h
HCT-116 [12] = test: Tested for percentage inhibition of HCT116 cell growth after 72 hr at 100 uM, (p<0.05); type: functional; conditions: Homo sapiens, HCT-116, 72 h; values are per cent of control
How it was run: as §1

HCT-116 [13] = test: Tested for HCT116 cell growth as percentage of control after 24 hr at 10 uM; conditions: Homo sapiens, HCT-116, 24 h; remark: listed apart in the source
HCT-116 [14] = test: Tested for percentage inhibition of HCT116 cell growth after 48 hr at 100 uM, (p<0.05); type: functional; conditions: Homo sapiens, HCT-116, 48 h; values are per cent of control
How it was run: as §1

HCT-116 [15] = test: Tested for percentage inhibition of HCT116 cell growth after 72 hr at 0.1 uM, (p<0.05); type: functional; conditions: Homo sapiens, HCT-116, 72 h; values are per cent of control
How it was run: as §1

Compound | growth (% of control) at 10 µM (HCT-116 [1]) [%] | growth, % of control at 100 µM (HCT-116 [2]) [%] | growth, % of control at 1 µM (HCT-116 [3]) [%] | growth, % of control at 0.1 µM (HCT-116 [4]) [%] | growth (% of control) at 10 µM (HCT-116 [5]) [%] | growth, % of control at 0.1 µM (HCT-116 [6]) [%] | growth, % of control at 1 µM (HCT-116 [7]) [%] | growth (% of control) at 10 µM (HCT-116 [8]) [%] | growth, % of control at 100 µM (HCT-116 [9]) [%] | growth, % of control at 1 µM (HCT-116 [10]) [%] | growth, % of control at 0.1 µM (HCT-116 [11]) [%] | growth, % of control at 100 µM (HCT-116 [12]) [%] | growth (% of control) at 10 µM (HCT-116 [13]) [%] | growth, % of control at 100 µM (HCT-116 [14]) [%] | growth, % of control at 0.1 µM (HCT-116 [15]) [%]
Nc1ncnc2c1sc1nc[nH]c12 | 93.8 | 82 | 107 | 96.1 | 105 | 101 | 96.1 | 105 | 71.5 | 98.3 | 105 | 51.5 |  |  | 
Nc1nc(O)c2sc3[nH]cnc3c2n1 | 99.5 | 75.8 | 96.7 | 98.7 | 85 |  | 117 |  |  | 95.9 | 96.8 | 76.1 | 93.2 | 77 | 107
